# Measured values taken from ChEMBL document CHEMBL1129425, “New potent antihyperglycemic agents in db/db mice: synthesis and structure-activity relationship studies of (4-substituted benzyl) (trifluoromethyl)pyrazoles and -pyrazolones” (1996).
# Columns and labels:
# Assay type in all cases: functional
# [1] = test system: Mus musculus; assay: Percent change in the plasma glucose concentration of drug -treated db/db mice ([…], perorally) relative to vehicle at the dose 100 mg/kg; details: route oral
# [2] = test system: Mus musculus; assay: Percent change in the plasma glucose concentration of drug-treated db/db mice ([…], perorally) relative to vehicle at the dose 20 mg/kg.; details: route oral
# How it was run: (§1)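 Oral dosing of db/db mice once daily for 3 days, fed ad libitum. On day 4, food was withdrawn and a fourth dose given, then mice were fasted. After 4 h, mice were anesthetized with halothane and decapitated, and blood was collected into fluoride tubes. Plasma glucose was measured on an autoanalyzer and reported as mean ± SE percent change versus vehicle controls. […]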
# [3] = test system: Mus musculus; assay: Percent change in the plasma glucose concentration of drug-treated db/db mice (4-6 mice, perorally) relative to vehicle at the dose 5 mg/kg.; details: route oral; how it was run: as §1
# [4] = test system: Mus musculus; assay: Percent change in the plasma glucose concentration of drug -treated db/db mice ([…], perorally) relative to vehicle at the dose 0.5 mg/kg; details: route oral; how it was run: as §1
# [5] = test system: Mus musculus; assay: Percent change in the plasma glucose concentration of drug -treated db/db mice ([…], perorally) relative to vehicle at the dose 2 mg/kg; details: route oral
# [6] = test system: Mus musculus; assay: Concentration required to cause significant reduction in plasma glucose when administered orally in mice.; details: po
# [7] = test system: Mus musculus; assay: Percent change in the plasma glucose concentration of drug -treated db/db mice (4-6 mice, perorally) relative to vehicle at the dose mg/kg; how it was run: as §1
# [8] = species: Mus musculus; assay: Percent change in the plasma glucose concentration of drug -treated db/db mice ([…], perorally) relative to vehicle (dose not specified)
# [9] = test system: Mus musculus; assay: Percent change in the plasma glucose concentration of drug -treated db/db mice (4-6 mice, perorally) relative to vehicle at the dose 120 mg/kg; details: route oral; how it was run: as §1
SMILES,Change [2] [%],Change [3] [%],further results
CSc1ccc(Cc2c(C)n[nH]c2O)cc1,-36,–,Change [1]: -39%
Oc1[nH]nc(C(F)(F)F)c1Cc1ccc(F)cc1,-20,-3,–
CC(=O)c1ccc(Cc2c(C(F)(F)F)n[nH]c2O)cc1,–,-19,–
COc1c(Cc2ccc(SC)cc2)c(C(F)(F)F)nn1C,–,-39,–
C/C(=N\O)c1ccc(Cc2c(C(F)(F)F)n[nH]c2O)cc1,–,-28,–
CSc1ccc(Cc2c(C(F)(F)F)n(C)n(C)c2=O)cc1,-6,–,–
CCc1ccc(Cc2c(C(F)(F)F)n[nH]c2O)cc1,–,-39,Change [4]: -11%; Change [5]: -28%
Oc1[nH]nc(C(F)(F)F)c1Cc1ccccc1,–,–,Change [1]: -33%
Oc1[nH]nc(C(F)(F)F)c1Cc1ccc(C(F)(F)F)cc1,–,-15,–
CSc1ccc(Cc2c(C(F)(F)F)[nH]n(Cc3ccccc3)c2=O)cc1,10,–,–
CSc1ccc(CC2(C)C(=O)N(C)N=C2C(F)(F)F)cc1 (configuration not stated),6,–,–
CCCCOc1[nH]nc(C(F)(F)F)c1Cc1ccc(CC)cc1,-34,–,–
Oc1[nH]nc(C(F)(F)F)c1Cc1ccc(SC(F)(F)F)cc1,-15,5,–
CSc1ccc(Cc2c(C(F)(F)F)n[nH]c2OC(C)C)cc1,-40,–,–
CCc1ccc(Cc2c(OC)nn(C)c2C(F)(F)F)cc1,–,-38,–
CCCc1ccc(Cc2c(C(F)(F)F)n[nH]c2O)cc1,-44,–,–
CCSc1ccc(Cc2c(C(F)(F)F)n[nH]c2O)cc1,-38,-25,Change [5]: -23%
C[S+]([O-])c1ccc(Cc2c(C(F)(F)F)n[nH]c2O)cc1 (configuration not stated),–,-33,Change [5]: -25%
Cc1ccc(Cc2c(C(F)(F)F)n[nH]c2O)cc1,-36,–,–
COc1[nH]nc(C(F)(F)F)c1Cc1ccc(SC)cc1,-57,–,Change [5]: -16%
CCOc1c(Cc2ccc(SC)cc2)c(C(F)(F)F)nn1CC,–,-23,–
CSc1ccc(CC2(C)C(=O)NN=C2C(F)(F)F)cc1 (configuration not stated),-9,–,–
CS(=O)(=O)c1ccc(Cc2c(C(F)(F)F)n[nH]c2O)cc1,–,2,–

SMILES,Change [2] [%],Change [3] [%],further results
Oc1[nH]nc(C(F)(F)F)c1Cc1ccc(I)cc1,-48,–,–
CCCCOc1nn(CCCC)c(C(F)(F)F)c1Cc1ccc(CC)cc1,-3,–,–
CSc1ccc(Cc2c(C(F)(F)F)n[nH]c2O)cc1,-57,-43,Change [4]: -13%; Change [1]: -68%; ED50 [6]: 9.85 mg/kg; Change [5]: -29%
CC(C)(C)C(=O)c1ccc(Cc2c(C(F)(F)F)n[nH]c2O)cc1,–,–,Change [7]: -23%
CSc1ccc(Cc2c(C(F)(F)F)[nH]n(C)c2=O)cc1,–,-11,Change [8]: -40%
CCc1ccc(Cc2c(C(F)(F)F)n[nH]c2OC)cc1,–,-36,–
Oc1[nH]nc(C(F)(F)F)c1Cc1ccc2ccccc2c1,-45,–,–
CC(C)c1ccc(Cc2c(C(F)(F)F)n[nH]c2O)cc1,–,-17,–
COc1ccc(Cc2c(C(F)(F)F)n[nH]c2O)cc1,–,-22,–
CCCCSc1ccc(Cc2c(C(F)(F)F)n[nH]c2O)cc1,-3,–,–
Oc1[nH]nc(C(F)(F)F)c1Cc1ccc(Cl)cc1,–,-6,–
CCCCCCc1ccc(Cc2c(C(F)(F)F)n[nH]c2O)cc1,5,–,–
Oc1[nH]nc(C(F)(F)F)c1Cc1ccc(OC(F)(F)F)cc1,–,-4,–
COc1nn(C)c(C(F)(F)F)c1Cc1ccc(SC)cc1,-49,-41,Change [5]: -20%
CCNc1ccc(Cc2c(C(F)(F)F)n[nH]c2O)cc1,–,-11,Change [9]: -61%
CCOc1nn(CC)c(C(F)(F)F)c1Cc1ccc(SC)cc1,–,5,–
Oc1[nH]nc(C(F)(F)F)c1Cc1ccc(C(F)(C(F)(F)F)C(F)(F)F)cc1,1,–,–
CC(C)Sc1ccc(Cc2c(C(F)(F)F)n[nH]c2O)cc1,-32,–,–
Oc1[nH]nc(C(F)(F)F)c1Cc1ccc(Br)cc1,-47,-24,Change [5]: -5%
CSc1ccc(Cc2c(C(F)(F)F)n(C)[nH]c2=O)cc1,-29,-7,–
CC(C)(C)c1ccc(Cc2c(C(F)(F)F)n[nH]c2O)cc1,-7,–,–
CCCCc1ccc(Cc2c(C(F)(F)F)n[nH]c2O)cc1,–,-7,–
CC(O)c1ccc(Cc2c(C(F)(F)F)n[nH]c2O)cc1 (configuration not stated),–,-18,–
